Measured values collected from several papers.
Protocols differ between the studies behind these lines. pIC50: −log10 of the molar value.
Read-out: cell growth or viability

COc1c(C)c(OS(=O)(=O)c2ccc3ccccc3c2)c(C)c(OS(=O)(=O)c2ccc3ccccc3c2)c1C(=O)/C=C/c1ccccc1 — pIC50 (SH-SY5Y; SRB; 72 h): < 4.30
CCN1C(=O)N(c2c(F)c(OC)cc(OC)c2F)Cc2cnc3[nH]c(CN4CCOCC4)cc3c21 — pIC50 (NCI-H716; ATP luminescence; 96 h): 8.77
NCCOc1cc(NC(=O)c2cccc(C(=O)Nc3cc(OCCN)c4ccccc4n3)n2)nc2ccccc12 — pIC50 (HT-1080; ATP luminescence; 72 h): 6.52
Cc1cc(C)cc(COc2cc3c(cc2OCc2cc(C)cc(C)c2)[C@H]2C[C@](O)(Cc4cn(Cc5ccncc5)nn4)C[C@H](C)N2CC3)c1 — pIC50 (GES1; MTT; 48 h): 5.59
O=C(NCc1ccc(CO)cc1)c1c[nH]c2ccc(Cl)cc12 — pIC50 (T24; MTT): 4.77
NCCOc1cc(C(=O)Nc2cc(OCCN3CCCC3)c3ccccc3n2)nc(C(=O)Nc2cc(OCCN3CCCC3)c3ccccc3n2)c1 — pIC50 (HT-1080; ATP luminescence; 72 h): 6.70
CCN1CCN(c2ccc(Nc3cc(N(C)C(=O)Nc4c(Cl)c(OC)cc(OC)c4Cl)ncn3)cc2)CC1 — pIC50 (SNU-16; ATP luminescence; 96 h): 8.03
CC[C@H]1CN2CCc3cc(OC)c(OC)cc3[C@@H]2C[C@@H]1C[C@H]1NCCc2cc(OC)c(OC)cc21 — pIC50 (CHO; MTT): 6.60
CCN(CC)CCCC(C)Nc1cnc(C(=O)Nc2cc(F)cc3cccnc23)cn1 (centres unmarked) — pIC50 (Pan02; MTT): 5.37
CN1/C(=N/c2ccc(Cl)cc2)c2cc(C(N)=O)nc3c(N)c(Cl)c(N)c1c23 — pIC50 (HCC4017): 4.64
CC(=O)O[C@H]1C(=O)[C@@]2(C)[C@H]([C@H](OC(=O)c3ccccc3)[C@]3(O)C[C@H](OC(=O)[C@H](O)[C@@H](NC(=O)c4ccccc4)c4ccccc4)C(C)=C1C3(C)C)[C@]1(OC(C)=O)CO[C@@H]1C[C@@H]2O — pIC50 (HCC1937; ATP luminescence; 72 h): < 5.60
C#CCOc1cc(C(=O)Nc2cc(OCCCN)c3ccccc3n2)nc(C(=O)Nc2cc(OCCCN)c3ccccc3n2)c1 — pIC50 (HT-1080; ATP luminescence; 72 h): 5.59
COc1cccc2c1C(=O)c1c(O)c3c(c(O)c1C2=O)C[C@@](O)(C(=O)CO)C[C@@H]3O[C@H]1C[C@H](N)[C@H](O)[C@H](C)O1 — pIC50 (BHK; SRB; 48 h): 4.44
COc1cc(C(=O)Nc2cc(OCCN3CCCC3)c3ccccc3n2)nc(C(=O)Nc2cc(OCCN3CCCC3)c3ccccc3n2)c1 — pIC50 (HT-1080; ATP luminescence; 72 h): 5.82
COc1cc(Nc2nccc(-c3cnn4nc(OC)ccc34)n2)cc(C(F)(F)F)c1 — pIC50 (HT-1080; ATP luminescence): 6.74
COc1cc(C(=O)Nc2cc(OC)c3ccccc3n2)nc(C(=O)Nc2cc(OC)c3ccccc3n2)c1 — pIC50 (HT-1080; ATP luminescence; 72 h): < 4.40
O=C1Nc2ccccc2C1=Cc1cc2ccc(Cl)cc2nc1Cl — pIC50 (CHO; MTT; 72 h): 4.41
